Reference: ChEMBL document CHEMBL1687724, “Roles of NF-kappaB activation and peroxisome proliferator-activated receptor gamma inhibition in the effect of rifampin on inducible nitric oxide synthase transcription in human lung epithelial cells” (Antimicrob Agents Chemother, 2009)
Active and inactive are the calls of the source. The rule behind the calls is not given here.

Experiments:
A549 [1] = assay: Reduction in PPARgamma expression in human A549 cells assessed as increase in 100 ng/ml IL1-beta, TNF-alpha and IFN-gamma-induced PPARgamma down regulation normalized to beta-actin expression level at 50 ug/ml by Western blot analysis; format: functional, cell-based
Summary of the method: (§1)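 A549 cells starved 24 h, then 24 h with medium, cytokine mix (100 ng/ml each), or mix plus graded rifampin; whole-cell extracts immunoblotted with mouse anti-PPARγ, signal normalized to β-actin by densitometry; five experiments, mean ± SEM, unpaired t test.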

DLD-1 = assay: Effect on iNOS expression in human DLD1 cells assessed as increase in 100 ng/ml IL1-beta, TNF-alpha and IFN-gamma-stimulated iNOS […] expression normalized to beta-actin expression level at 10 to 50 ug/ml after 24 hrs by Western blot analysis; format: functional, cell-based
A549 [2] = assay: Induction of iNOS expression in human A549 cells at 25 to 50 ug/ml by Western blot analysis; format: functional, cell-based
A549 [3] = assay: Effect on iNOS expression in human A549 cells assessed as fold increase in 100 ng/ml IL1-beta, TNF-alpha and IFN-gamma-stimulated iNOS mRNA expression at 50 ug/ml after 19 hrs by TaqMan real-time RT-PCR relative to control; format: functional
Summary of the method: (§2)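 A549 cells starved 24 h, then 19 h with cytokine mix (100 ng/ml each) ± rifampin 10 or 50 μg/ml (DMSO stock diluted ≥1:1,000); 2 μg total RNA reverse transcribed (random hexamers), iNOS by TaqMan real-time RT-PCR normalized to β-actin; medium-only control set to 1; four experiments, mean ± SEM.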

A549 [4] = assay: Effect on NF-kappaB activation in 100 ng/ml IL-1beta, TNF-alpha and IFN-gamma-stimulated human A549 cells assessed as degradation of inhibitory subunit IkappaB measured upto 3 hrs at 50 ug/ml by Western blot analysis; format: functional, cell-based
Summary of the method: (§3)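 A549 cells (2 × 10⁶/dish) starved 24 h, then exposed to cytokine mix (100 ng/ml each) ± rifampin 50 μg/ml, or rifampin alone; lysates taken over time (30 min to 3 h), 20–30 μg protein immunoblotted for IκB, ECL detection, densitometry; three experiments.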

A549 [5] = assay: Effect on PPARgamma expression in human A549 cells assessed as decrease in PPARgamma expression normalized to beta-actin expression level at 50 ug/ml by Western blot analysis; format: functional, cell-based; summary of the method: as §1
A549 [6] = assay: Effect on p38 phosphorylation in human A549 cells assessed as increase in IL1-beta, TNF-alpha and IFN-gamma-induced phosphorylation at 50 ug/ml after 15 to 30 mins by Western immunoblotting analysis; format: functional, cell-based
Summary of the method: (§4)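 A549 cells serum/antibiotic-starved 24 h, then given cytokine mix (IL-1β, TNF-α, IFN-γ) with or without rifampin (50 μg/ml); total lysates at 15, 30, 60 min; 20–30 μg protein on 10% SDS-PAGE, immunoblotted for phospho-ERK1/2, phospho-JNK, phospho-p38 and total forms; ECL detection, densitometry.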

A549 [7] = assay: Effect on NF-kappaB activation in human A549 cells assessed as degradation of inhibitory subunit IkappaB after 30 mins at 50 ug/ml by Western blot analysis; format: functional, cell-based; summary of the method: as §3
A549 [8] = assay: Induction of NF-kappaB activation in IL1-beta, TNF-alpha and IFN-gamma-stimulated human A549 cells assessed as fold increase in NF-kappaB/DNA binding at 50 ug/ml by electrophoretic mobility shift assay; format: functional
Summary of the method: (§5)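 Nuclear extracts from A549 cells 2 h after cytokine mix (IL-1β, TNF-α, IFN-γ) ± rifampin 50 μg/ml; 2 μl extract bound to biotin-labeled NF-κB consensus probe, 5% native PAGE in TBE, streptavidin-HRP chemiluminescence; specificity checked with cold NF-κB oligonucleotide.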

[9] = target: Nitric oxide synthase, inducible (Homo sapiens) (UniProt P35228); assay: Effect on iNOS in human A549 cells assessed as increase in iNOS mRNA expression at 50 ug/ml after 19 hrs by TaqMan real-time RT-PCR relative to control; format: cell-based; summary of the method: as §2
Nitric oxide synthase, inducible (Homo sapiens), sequence (P35228 whole entry): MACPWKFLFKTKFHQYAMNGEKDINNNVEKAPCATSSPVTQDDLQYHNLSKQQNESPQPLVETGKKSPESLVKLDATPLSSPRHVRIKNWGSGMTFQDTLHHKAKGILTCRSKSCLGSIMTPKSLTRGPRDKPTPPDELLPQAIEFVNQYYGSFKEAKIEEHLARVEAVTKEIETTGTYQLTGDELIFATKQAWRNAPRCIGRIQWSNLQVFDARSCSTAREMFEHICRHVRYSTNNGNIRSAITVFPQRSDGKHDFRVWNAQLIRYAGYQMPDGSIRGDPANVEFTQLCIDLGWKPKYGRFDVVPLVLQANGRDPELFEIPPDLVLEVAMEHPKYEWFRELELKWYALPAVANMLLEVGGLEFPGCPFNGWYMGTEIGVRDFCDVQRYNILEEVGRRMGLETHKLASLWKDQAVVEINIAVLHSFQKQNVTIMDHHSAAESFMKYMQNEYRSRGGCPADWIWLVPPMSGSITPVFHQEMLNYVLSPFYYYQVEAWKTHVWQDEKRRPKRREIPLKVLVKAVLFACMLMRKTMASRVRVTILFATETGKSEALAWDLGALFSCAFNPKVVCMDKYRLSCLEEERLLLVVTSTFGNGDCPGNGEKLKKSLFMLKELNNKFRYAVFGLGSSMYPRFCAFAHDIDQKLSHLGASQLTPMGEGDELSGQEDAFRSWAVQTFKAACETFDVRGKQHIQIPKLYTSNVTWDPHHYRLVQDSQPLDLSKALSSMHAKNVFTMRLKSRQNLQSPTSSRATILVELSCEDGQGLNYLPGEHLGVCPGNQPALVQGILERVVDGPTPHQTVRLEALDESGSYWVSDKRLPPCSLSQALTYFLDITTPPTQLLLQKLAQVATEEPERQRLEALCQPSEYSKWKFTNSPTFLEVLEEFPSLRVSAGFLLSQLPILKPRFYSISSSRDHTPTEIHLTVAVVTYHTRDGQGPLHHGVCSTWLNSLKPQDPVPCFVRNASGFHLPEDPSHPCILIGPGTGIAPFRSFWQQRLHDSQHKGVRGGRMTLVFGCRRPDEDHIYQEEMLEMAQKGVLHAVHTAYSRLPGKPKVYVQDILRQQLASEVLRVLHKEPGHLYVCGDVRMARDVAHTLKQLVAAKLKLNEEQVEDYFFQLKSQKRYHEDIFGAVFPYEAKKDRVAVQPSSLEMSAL

[10] = Cmax in serum of human patient undergoing fibre-optic bronchoscopy at 600 mg, po administered as single dose; format: ADME, organism-based; set-up: dose 600 mg, route oral
A549 [11] = assay: Effect on STAT-1 phosphorylation in human A549 cells assessed as increase in IL1-beta, TNF-alpha and IFN-gamma-induced phosphorylation at 50 ug/ml after 15 to 30 mins by Western immunoblotting analysis; format: functional, cell-based
Summary of the method: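 A549 cells starved 24 h in serum- and antibiotic-free medium, treated with cytokine mix (IL-1β, TNF-α, IFN-γ) ± rifampin; total lysates immunoblotted (10% SDS-PAGE, PVDF) with rabbit anti-phospho-STAT-1; ECL detection with densitometry.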

A549 [12] = assay: Effect on iNOS expression in human A549 cells assessed as fold increase in 100 ng/ml IL1-beta, TNF-alpha and IFN-gamma-stimulated iNOS mRNA expression at 10 ug/ml after 19 hrs by TaqMan real-time RT-PCR relative to control; format: functional; summary of the method: as §2
A549 [13] = assay: Effect on NF-kappaB activation in 100 ng/ml IL-1beta, TNF-alpha and IFN-gamma-stimulated human A549 cells assessed as degradation of inhibitory subunit IkappaB at 50 ug/ml by Western blot analysis; format: functional, cell-based; summary of the method: as §3
A549 [14] = assay: Induction of iNOS expression in human A549 cells at 25 to 50 ug/ml by Western blot analysis in presence of IFN-gamma; format: functional, cell-based
Summary of the method: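 A549 cells starved 24 h, then given rifampin with IFN-γ, each agent alone, or cytokine mix; total cell extracts prepared 20 h after stimulation and immunoblotted with rabbit anti-iNOS, ECL detection.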

A549 [15] = assay: Induction of NF-kappaB activation in human A549 cells assessed as fold increase in NF-kappaB/DNA binding at 50 ug/ml by electrophoretic mobility shift assay; format: functional, cell-based; summary of the method: as §5
HT-29 = assay: Effect on iNOS expression in human HT-29 cells assessed as increase in 100 ng/ml IL1-beta, TNF-alpha and IFN-gamma-stimulated iNOS […] expression normalized to beta-actin expression level at 10 to 50 ug/ml after 24 hrs by Western blot analysis; format: functional, cell-based
A549 [16] = assay: Effect on ERK1/2 phosphorylation in human A549 cells assessed as increase in IL1-beta, TNF-alpha and IFN-gamma-induced phosphorylation at 50 ug/ml after 15 to 30 mins by Western immunoblotting analysis; format: functional, cell-based; summary of the method: as §4
A549 [17] = assay: Effect on JNK phosphorylation in human A549 cells assessed as increase in IL1-beta, TNF-alpha and IFN-gamma-induced phosphorylation at 50 ug/ml after 15 to 30 mins by Western immunoblotting analysis; format: functional, cell-based; summary of the method: as §4

CO[C@H]1/C=C/O[C@@]2(C)Oc3c(C)c(O)c4c(O)c(c(/C=N/N5CCN(C)CC5)c(O)c4c3C2=O)NC(=O)/C(C)=C\C=C\[C@H](C)[C@H](O)[C@@H](C)[C@@H](O)[C@@H](C)[C@H](OC(C)=O)[C@@H]1C [RIFAMPIN]
Activity (A549 [1]): Active
Activity (DLD-1): inactive
Activity (A549 [2]): inactive
fold change (FC) (A549 [3]): 4
Activity (A549 [4]): Active
Activity (A549 [5]): inactive
Activity (A549 [6]): inactive
Activity (A549 [7]): Active
fold change (FC) (A549 [8]): 2.1
Activity [9]: inactive
Cmax [10]: 15000 ng/mL
Activity (A549 [11]): inactive
fold change (FC) (A549 [12]): 1.9
Activity (A549 [13]): Active
Activity (A549 [14]): Active
Activity (A549 [15]): Active
Activity (HT-29): Dose-dependent effect
Activity (A549 [16]): inactive
Activity (A549 [17]): inactive
